Laboratory results taken from ChEMBL document CHEMBL4028868, “Click-Chemistry-Mediated Synthesis of Selective Melanocortin Receptor 4 Agonists” (J Med Chem, 2017).

What was measured:
Format in all cases: functional, cell-based
[1] = biological target: T1, Melanocortin receptor 5 (Homo sapiens, UniProt P33032); assay: Agonist activity at EYFP-fused human MC5R expressed in HEK293 cells after 16 to 20 hrs by CRE-driven reporter assay
Outline: (§1)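 HEK293 monoclonal lines carrying a single receptor/9×CRE-d2EYFP construct, selected with puromycin and FACS-sorted, kept in low-fluorescence DMEM. EYFP imaged with bright-field images, normalized to cell coverage, corrected for unstimulated cells and scaled to α-MSH maximum. Four-parameter fit constrained to minimum 0, at least three independent experiments.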

[2] = biological target: T1, Melanocortin receptor 5; assay: Agonist activity at EYFP-fused human MC5R expressed in HEK293 cells after 16 to 20 hrs by CRE-driven reporter assay relative to alpha-MSH; outline: as §1
[3] = biological target: T2, Melanocortin receptor 3 (Homo sapiens, UniProt P41968); assay: Agonist activity at EYFP-fused human MC3R expressed in HEK293 cells after 16 to 20 hrs by CRE-driven reporter assay; outline: as §1
[4] = biological target: T3, Melanocortin receptor 4 (Homo sapiens, UniProt P32245); assay: Agonist activity at EYFP-fused human MC4R expressed in HEK293 cells assessed as increase in cAMP accumulation after 30 mins by luminescent enzymatic complementation based assay
[5] = biological target: T3, Melanocortin receptor 4; assay: Agonist activity at EYFP-fused human MC4R expressed in HEK293 cells after 16 to 20 hrs by CRE-driven reporter assay
[6] = biological target: T2, Melanocortin receptor 3; assay: Agonist activity at EYFP-fused human MC3R expressed in HEK293 cells after 16 to 20 hrs by CRE-driven reporter assay relative to alpha-MSH; outline: as §1
[7] = biological target: T2, Melanocortin receptor 3; assay: Agonist activity at EYFP-fused human MC3R expressed in HEK293 cells at 3000 nM after 16 to 20 hrs by CRE-driven reporter assay relative to alpha-MSH
Outline: (§2)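 HEK293 monoclonal lines carrying a single receptor/9×CRE-d2EYFP construct, selected with puromycin and FACS-sorted, kept in low-fluorescence DMEM. Seeded at 50,000 cells/well and treated after 24 h for 16–20 h with 11-point 3-fold dilutions (3.3 μM to […]) in triplicate, vehicle 0.5% v/v DMSO. EYFP imaged with bright-field images, normalized to cell coverage, corrected for unstimulated cells and scaled to α-MSH maximum. Four-parameter fit constrained to minimum 0, at least three independent experiments.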

[8] = biological target: T1, Melanocortin receptor 5; assay: Agonist activity at EYFP-fused human MC5R expressed in HEK293 cells at 3000 nM after 16 to 20 hrs by CRE-driven reporter assay relative to alpha-MSH; outline: as §2
[9] = biological target: T3, Melanocortin receptor 4; assay: Agonist activity at EYFP-fused human MC4R expressed in HEK293 cells at 3000 nM after 16 to 20 hrs by CRE-driven reporter assay relative to alpha-MSH; outline: as §2
[10] = biological target: T3, Melanocortin receptor 4; assay: Agonist activity at EYFP-fused human MC4R expressed in HEK293 cells assessed as increase in cAMP accumulation at 3000 nM after 30 mins by luminescent enzymatic complementation based assay relative to alpha-MSH
Outline: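 MC4R-expressing HEK293 cells seeded at 50,000/well and switched after 24 h to HBSS with 500 μM IBMX. Ligand was added as 11-point series in triplicate for 30 min. Cells were lysed and incubated with enzyme fragments and substrate at room temperature in the dark for at least 4 h. Luminescence from enzyme complementation was background-corrected and normalized to the α-MSH maximum, with at least three independent experiments.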

T3 sequence (P32245 whole entry, the tested form may be a part): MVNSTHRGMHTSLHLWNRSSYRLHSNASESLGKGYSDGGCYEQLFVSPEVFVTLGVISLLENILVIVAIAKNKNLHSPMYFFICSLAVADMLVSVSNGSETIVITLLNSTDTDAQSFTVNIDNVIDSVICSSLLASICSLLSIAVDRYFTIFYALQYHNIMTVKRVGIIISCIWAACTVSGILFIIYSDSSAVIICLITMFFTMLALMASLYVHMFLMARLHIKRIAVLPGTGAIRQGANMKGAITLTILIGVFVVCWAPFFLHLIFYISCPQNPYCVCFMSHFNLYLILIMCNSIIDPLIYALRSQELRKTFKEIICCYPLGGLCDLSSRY
T2 sequence (P41968 whole entry, the tested form may be a part): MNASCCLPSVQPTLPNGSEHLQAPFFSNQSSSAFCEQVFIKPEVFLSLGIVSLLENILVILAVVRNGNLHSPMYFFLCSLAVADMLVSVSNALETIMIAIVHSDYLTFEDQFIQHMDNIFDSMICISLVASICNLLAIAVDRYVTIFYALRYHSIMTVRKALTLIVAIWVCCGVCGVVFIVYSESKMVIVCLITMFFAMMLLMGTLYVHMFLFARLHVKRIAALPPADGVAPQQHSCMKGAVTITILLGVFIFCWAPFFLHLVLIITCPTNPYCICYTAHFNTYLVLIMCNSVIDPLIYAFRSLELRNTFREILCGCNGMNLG
T1 sequence (P33032 whole entry, the tested form may be a part): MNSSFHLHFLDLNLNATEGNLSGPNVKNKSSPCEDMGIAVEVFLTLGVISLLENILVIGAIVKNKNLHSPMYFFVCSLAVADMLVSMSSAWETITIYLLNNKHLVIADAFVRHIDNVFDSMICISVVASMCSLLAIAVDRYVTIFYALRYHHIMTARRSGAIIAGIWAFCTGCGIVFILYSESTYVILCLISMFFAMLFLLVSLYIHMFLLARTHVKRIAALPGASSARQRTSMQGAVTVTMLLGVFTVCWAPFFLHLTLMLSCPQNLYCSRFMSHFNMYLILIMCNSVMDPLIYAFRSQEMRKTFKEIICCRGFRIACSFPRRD

SMILES | EC50 [1] [nM] | Emax [2] [%] | EC50 [3] [nM] | EC50 [4] [nM] | EC50 [5] [nM] | Emax [6] [%] | Emax [7] [%] | Emax [8] [%] | Emax [9] [%] | Emax [10] [%]
CSCC[C@H](NC(=O)[C@@H]1Cc2cn(nn2)C[C@H](NC(=O)[C@@H](N)CCCNC(=N)N)C(=O)N[C@@H](Cc2cnc[nH]2)C(=O)N[C@H](Cc2ccccc2)C(=O)N[C@@H](CCCNC(=N)N)C(=O)N[C@@H](Cc2c[nH]c3ccccc23)C(=O)N1)C(=O)O | 752 | 85 | 291 | 43.3 | 11.4 | 102 |  |  |  | 
CSCC[C@H](NC(=O)[C@@H]1Cc2cn(nn2)C[C@H](NC(=O)[C@@H](N)CCCCN)C(=O)N[C@@H](Cc2cnc[nH]2)C(=O)N[C@H](Cc2ccccc2)C(=O)N[C@@H](C)C(=O)N[C@@H](Cc2c[nH]c3ccccc23)C(=O)N1)C(=O)O | > 3000 |  | > 3000 | 684 | 258 |  | 10 | 5 |  | 
CSCC[C@H](NC(=O)[C@@H]1Cc2cn(nn2)C[C@H](NC(=O)[C@@H](N)CCCCN)C(=O)N[C@@H](Cc2cnc[nH]2)C(=O)N[C@H](Cc2ccccc2)C(=O)N[C@@H](CCCNC(=N)N)C(=O)N[C@@H](C)C(=O)N1)C(=O)O | 809 to 3000 |  | 1910 to 3000 | > 3000 | > 3000 |  | 17 | 18 | 19 | 16
CSCC[C@H](NC(=O)[C@@H]1Cc2cn(nn2)C[C@H](NC(=O)[C@@H](N)CCCCN)C(=O)N[C@@H](Cc2cnc[nH]2)C(=O)N[C@H](Cc2ccccc2)C(=O)N[C@@H](CCCCN)C(=O)N[C@@H](Cc2c[nH]c3ccccc23)C(=O)N1)C(=O)O | > 3000 |  | > 3000 | 124 | 12.7 |  | 40 | 13 |  | 
CSCC[C@H](NC(=O)[C@@H]1Cc2cn(nn2)C[C@H](NC(=O)[C@@H](N)CCCCN)C(=O)N[C@@H](Cc2cnc[nH]2)C(=O)N[C@H](Cc2ccccc2)C(=O)N[C@@H](CCCN)C(=O)N[C@@H](Cc2c[nH]c3ccccc23)C(=O)N1)C(=O)O | > 3000 |  | > 3000 | 730 | 318 |  | 12 | 9 |  | 
CSCC[C@H](NC(=O)[C@@H]1Cc2cn(nn2)C[C@H](NC(=O)[C@@H](N)CCCCN)C(=O)N[C@@H](Cc2c[nH]c3ccccc23)C(=O)N[C@H](Cc2ccccc2)C(=O)N[C@@H](CCCNC(=N)N)C(=O)N[C@@H](Cc2cnc[nH]2)C(=O)N1)C(=O)O | > 3000 |  | > 3000 | > 3000 | > 3000 |  | 0 | 0 | 48 | 28
CSCC[C@H](NC(=O)[C@@H]1Cc2cn(nn2)C[C@H](NC(=O)[C@H](C)N)C(=O)N[C@@H](Cc2cnc[nH]2)C(=O)N[C@H](Cc2ccccc2)C(=O)N[C@@H](CCCNC(=N)N)C(=O)N[C@@H](Cc2c[nH]c3ccccc23)C(=O)N1)C(=O)O | 137 | 123 | 19.4 | 2 | 1.4 | 111 |  |  |  | 
CSCC[C@H](NC(=O)[C@@H]1Cc2cn(nn2)C[C@H](NC(=O)[C@@H](N)CCCCN)C(=O)N[C@@H](Cc2cnc[nH]2)C(=O)N[C@@H](Cc2ccccc2)C(=O)N[C@@H](CCCNC(=N)N)C(=O)N[C@@H](Cc2c[nH]c3ccccc23)C(=O)N1)C(=O)O | > 3000 |  | > 3000 | 792 | 678 |  | 32 | 1 |  | 
CSCC[C@H](NC(=O)[C@@H]1Cc2cn(nn2)C[C@H](NC(=O)[C@@H](N)CCCCN)C(=O)N[C@@H](C)C(=O)N[C@H](Cc2ccccc2)C(=O)N[C@@H](CCCNC(=N)N)C(=O)N[C@@H](Cc2c[nH]c3ccccc23)C(=O)N1)C(=O)O | 375 | 130 | 633 | 28.8 | 2.8 | 104 |  |  |  | 
CC[C@@H](C)[C@H]1NC(=O)[C@H](Cc2cnc[nH]2)NC(=O)[C@@H](NC(=O)[C@@H](N)CCCCN)Cn2cc(nn2)C[C@@H](C(=O)N[C@@H](CCSC)C(=O)O)NC(=O)[C@H](Cc2c[nH]c3ccccc23)NC(=O)[C@H](CCCNC(=N)N)NC1=O | > 3000 |  | > 3000 | > 3000 | > 3000 |  | 0 | 0 | 42 | 13
CSCC[C@H](NC(=O)[C@@H]1Cc2cn(nn2)C[C@H](NC(=O)[C@@H](N)CCCCN)C(=O)N[C@@H](Cc2cnc[nH]2)C(=O)N[C@H](Cc2ccccc2)C(=O)N[C@@H](CCCNC(=N)N)C(=O)N[C@@H](Cc2csc3ccccc23)C(=O)N1)C(=O)O | > 3000 |  | 821 | 63.7 | 7.6 | 96 |  | 59 |  | 
CC(=O)N[C@@H](CCCNC(=N)N)C(=O)N[C@H]1CSSC[C@@H](C(N)=O)NC(=O)[C@H](Cc2c[nH]c3ccccc23)NC(=O)[C@H](CCCNC(=N)N)NC(=O)[C@@H](Cc2ccccc2)NC(=O)[C@H](Cc2c[nH]cn2)NC(=O)[C@@H](C)NC1=O | 110 |  |  |  |  |  |  |  |  | 
C[C@H](NC(=O)[C@@H]1Cc2cn(nn2)C[C@H](NC(=O)[C@@H](N)CCCCN)C(=O)N[C@@H](Cc2cnc[nH]2)C(=O)N[C@H](Cc2ccccc2)C(=O)N[C@@H](CCCNC(=N)N)C(=O)N[C@@H](Cc2c[nH]c3ccccc23)C(=O)N1)C(=O)O | 635 | 126 | 162 | 17.9 | 2.3 | 107 |  |  |  | 
CSCC[C@H](NC(=O)[C@@H]1Cc2cn(nn2)[C@@H](CCCNC(=N)N)C(=O)N[C@@H](Cc2cnc[nH]2)C(=O)N[C@H](Cc2ccccc2)C(=O)N[C@@H](CCCNC(=N)N)C(=O)N[C@@H](Cc2c[nH]c3ccccc23)C(=O)N1)C(=O)O | 916 | 106 | 160 | 9.6 | 3.2 | 112 |  |  |  | 
CSCC[C@H](NC(=O)[C@@H]1Cc2cn(nn2)CCC[C@H](N)C(=O)N[C@@H](Cc2cnc[nH]2)C(=O)N[C@H](Cc2ccccc2)C(=O)N[C@@H](CCCNC(=N)N)C(=O)N[C@@H](Cc2c[nH]c3ccccc23)C(=O)N1)C(=O)O | > 3000 |  | > 3000 | 720 | 185 |  | 16 | 3 |  | 
CSCC[C@H](NC(=O)[C@@H]1Cc2cn(nn2)C[C@H](NC(=O)[C@@H](N)CCCCN)C(=O)N[C@@H](Cc2cnc[nH]2)C(=O)N[C@H](C)C(=O)N[C@@H](CCCNC(=N)N)C(=O)N[C@@H](Cc2c[nH]c3ccccc23)C(=O)N1)C(=O)O | > 3000 |  | > 3000 | 943 | 112 |  | 33 | 8 |  | 
